Test results as given in PMC9798254 (Protein Science : A Publication of the Protein Society, 2023).

How the values were obtained:
Assay in all cases: coupled photometric phosphate release assay
Format in all cases: biochemical, synthetic construct
Conditions in all cases: 100 mM Tris/HCl pH 7.8, 5 mM MgCl2, 25°C
[1] = tested on: Anc5
In short: (§1)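 Ancestral enzyme expressed in E. coli BW25113 (0.5 mM IPTG, overnight at 20°C). Purified by Ni affinity chromatography and size exclusion in 50 mM Tris/HCl pH 7.5, 400 mM NaCl, 2 mM MgCl2. Phosphate release coupled with 0.5 mM inosine, 0.25 U/ml purine nucleoside phosphorylase and 2.5 U/ml xanthine oxidase, at varied substrate concentrations. Reaction started with enzyme. Km fitted to Michaelis–Menten from initial slopes.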

[2] = tested on: Anc7
In short: as §1

[3] = tested on: Anc6
In short: as §1

Km [1]: 698 ± 123 µM
Km [2]: 122 ± 31 µM
Km [3]: 59 ± 12 µM
SMILES: N[C@H](COP(=O)(O)O)Cc1c[nH]cn1 [HolP]
